Most compounds without a hit are left out; they make up all but 2% or so of the library.
ATG4B inh: ATG4B protease inhibitors, primary screen, biochemical, fluorescence, uHTS; Cysteine protease ATG4B (Homo sapiens), Q9Y4P1; ATG4B cleavage of LC3-PLA2, NBD-HPC fluorescence, 1 h; inhibition, % at 8.33 µM; 340,000 tested, 0.51% active; AID 504462, 2011
HNF4A DNA FP: change in binding of human HNF4A to DNA, primary screen, biochemical, fluorescence polarization, FITC-DNA; 360,000 tested, 0.3% active; Hepatocyte nuclear factor 4-alpha (Homo sapiens), P41235; activity change, % at 10 µM; AID 1224865, 2016; 1 h; in the data active = activity change above about 30%, passing the limit was not always enough
CSN deneddyl inh: inhibitors of CSN-mediated cullin deneddylation, primary screen, biochemical, fluorescence polarization, uHTS; COP9 signalosome complex subunit 5 (Homo sapiens), Q92905; 360,000 tested, 0.38% active; inhibition, % at 12.5 µM; Purified CSN, SCF-Nedd8-OG deneddylation;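 active = pattern-corrected inhibition above about 35%, with an unprinted fluorescence ratio check between 0.5 and 1.5, limit read from the data, passing the limit was not always enough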;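 note: 0% = enzyme with substrate and 100% = substrate without enzyme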
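Assay system: Purified human Csn5 enzyme expressed in HEK293T cells | Amount: Enzyme 0.24 nM | Measured by: Fluorescence polarization readout | Medium: Tris/NaCl/DTT buffer, pH 7.5 | Compound dosing: One concentration, 12.5 µM, 0.25% DMSO | Times: 90 min incubation of compound, enzyme and substrate at room temperature | Control set: no-enzyme wells high, enzyme-with-substrate wells low | Read-out: % inhibition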
Rpn11 block: Rpn11 (PSMD14) deubiquitinase inhibitors, primary screen, biochemical, fluorescence polarization, uHTS | 360,000 tested, 0.59% active | inhibition, % at 20 µM | 26S proteasome non-ATPase regulatory subunit 14 (Homo sapiens), O00487 | AID 588493, 2011 | human 26S proteasome, Ub4-pepOG fluorescence polarization; 20S core pre-blocked with epoxomicin;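 active = inhibition at 20 µM, scaled to each plate's controls, above about 33%, limit read from the data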
SENP1 FRET inh: human SENP1 catalytic domain inhibitors, primary screen, biochemical, FRET, uHTS. Sentrin-specific protease 1 (Homo sapiens), Q9P0U3. recombinant SENP1 catalytic domain, CyPet-SUMO1-YPet FRET cleavage. inhibition, % at 10 µM. 360,000 tested, 0.21% active;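 active = inhibition at least 30% at 10 µM, raw YFP signal under a set limit, fluorescence ratio 0.5 to 1.5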;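 note: 0% = enzyme with DMSO and 100% = no enzyme wells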
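Test system: recombinant human SENP1 catalytic domain, His6-tagged / Medium: pH 8 Tris buffer with EDTA, NaCl, BME, BSA, NP40, catalase / Also added: SUMO1 FRET substrate flanked by Cypet and Ypet, 25 nM / Times: 50 min reaction at room temperature / Signal: FRET, CFP and YFP emission / Control set: no-enzyme low control and enzyme-plus-DMSO high control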
TPT1 inh: Candida albicans TPT1 enzyme inhibitors, primary screen, biochemical, fluorescence polarization; tRNA 2'-phosphotransferase TPT1 (Candida albicans SC5314); recombinant caTPT1, FP RNA substrate dephosphorylation; inhibition, % at 5 µM; 300,000 tested, 0.81% active; AID 1962, 2009;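 active = inhibition above the mean of all tested compounds plus 3 SD, set per screening campaign, cut at about 24% in these data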;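 note: plate controls were DMSO alone for no effect and ferristatin control at 100 nM for full effect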
Rpn11 confirm: Rpn11 (PSMD14) deubiquitinase inhibitors, confirmation, biochemical, fluorescence polarization, single concentration; shares compounds with Rpn11 block; purified human 26S proteasome, Ub4-pepOG fluorescence polarization; proteasome pretreated with epoxomicin; inhibition, % at 20 µM; 1,900 tested, 29% active
MMP-2 counter: MMP-2 enzyme inhibition, confirmation, counter-screen for RPN11 inhibitor project, biochemical, fluorescence, single concentration | shares compounds with Rpn11 block | recombinant MMP-2, FRET peptide cleavage fluorescence | inhibition, % at 20 µM | 1,900 tested, 4% active;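 note: human MMP-2 activated beforehand with APMA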
Target sequence (P08253 whole entry, looked up): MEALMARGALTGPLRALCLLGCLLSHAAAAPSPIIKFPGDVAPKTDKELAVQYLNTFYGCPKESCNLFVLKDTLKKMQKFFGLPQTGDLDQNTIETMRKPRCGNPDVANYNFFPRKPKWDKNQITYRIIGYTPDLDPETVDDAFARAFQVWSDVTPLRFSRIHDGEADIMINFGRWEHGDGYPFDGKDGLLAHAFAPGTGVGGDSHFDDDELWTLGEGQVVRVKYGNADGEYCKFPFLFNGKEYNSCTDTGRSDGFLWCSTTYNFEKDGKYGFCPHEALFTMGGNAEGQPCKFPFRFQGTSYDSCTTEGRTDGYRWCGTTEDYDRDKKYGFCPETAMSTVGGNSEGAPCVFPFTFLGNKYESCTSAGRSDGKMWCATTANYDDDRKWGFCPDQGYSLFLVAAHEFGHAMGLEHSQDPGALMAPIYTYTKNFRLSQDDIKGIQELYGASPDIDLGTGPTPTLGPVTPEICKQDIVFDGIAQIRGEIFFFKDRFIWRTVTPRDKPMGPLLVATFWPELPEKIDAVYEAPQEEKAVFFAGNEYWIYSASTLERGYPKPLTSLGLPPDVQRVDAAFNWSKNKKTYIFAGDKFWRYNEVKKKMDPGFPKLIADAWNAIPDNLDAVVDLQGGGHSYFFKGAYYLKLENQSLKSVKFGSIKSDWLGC
Thrombin FP: bovine thrombin protease inhibition, confirmation, counter-screen for Rpn11 inhibitor project, biochemical, fluorescence polarization, single concentration | shares compounds with Rpn11 block | inhibition, % at 20 µM | 1,900 tested, 13% active | AID 602333, 2012 | bovine thrombin cleavage of Ub4-pepOG;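 active = mean inhibition at least 40% at 20 µM, or signal 3 deviations below plate average, so some actives read negative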;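 note: plate controls were thrombin with DMSO for no effect and buffer wells lacking thrombin for full effect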
* marks the source's active call; other numbers are inactive results. Cut-off read from the data, not from the text of the source, unless noted: active = inhibition above about 40%; inactive = the rest.

How did N#C/C(=C/C1=C(N2CCOCC2)C(=C/c2ccc(Cl)cc2Cl)/CC1)C(=O)Nc1ccccc1F do in these assays?
ATG4B inh: -5.7; HNF4A DNA FP: 26.5; CSN deneddyl inh: 31.8; Rpn11 block: 41.6*; SENP1 FRET inh: 68.2; Rpn11 confirm: 18.0; MMP-2 counter: -25.4; Thrombin FP: 0.3

What do the screens show for `Cc1cc(C(C#N)c2ccc(Cl)cc2)c(Cl)cc1NC(=O)c1cc(I)cc(I)c1O` (stereo not given)?
ATG4B inh: 24.6; HNF4A DNA FP: -9.2; CSN deneddyl inh: 12.2; Rpn11 block: 46.9*; SENP1 FRET inh: -2.0; TPT1 inh: -1.6; Rpn11 confirm: -2.3; MMP-2 counter: -5.1; Thrombin FP: -5.7

How did Cn1c(C(=O)NCCCN2CCCCCC2)cc2c(=O)n(C)c3ccccc3c21 do in these assays?
ATG4B inh: -9.2; HNF4A DNA FP: 8.2; CSN deneddyl inh: 15.1; Rpn11 block: 67.6*; SENP1 FRET inh: -10.7; TPT1 inh: -1.7; Rpn11 confirm: -7.6; MMP-2 counter: -39.1; Thrombin FP: -6.5

What do the screens show for `COc1cc(/C=N/NC(=O)c2ccc(O)cc2)ccc1OCC(=O)Nc1cccc([N+](=O)[O-])c1`?
ATG4B inh: -2.6; HNF4A DNA FP: 6.3; CSN deneddyl inh: 16.0; Rpn11 block: 115.6*; SENP1 FRET inh: 0.5; TPT1 inh: 0.9; Rpn11 confirm: 8.9; MMP-2 counter: -18.2; Thrombin FP: -3.2

Results for CCN(CC(=O)Nc1c(F)cccc1F)C(=O)CNC(=O)c1ccc(C)s1 ?
ATG4B inh: 0.5; HNF4A DNA FP: 0.8; CSN deneddyl inh: -1.9; Rpn11 block: 7.0; SENP1 FRET inh: -0.2; TPT1 inh: -3.5

How did CCC(OC(=O)c1ccco1)C(=O)NCc1ccco1 (stereo not given) do in these assays?
ATG4B inh: -1.7; HNF4A DNA FP: 5.0; CSN deneddyl inh: 1.4; Rpn11 block: 128.5*; SENP1 FRET inh: 2.9; TPT1 inh: 3.7; Rpn11 confirm: -5.0; MMP-2 counter: -25.4; Thrombin FP: -1.9

Results for Cc1ccc2c(c1)nnn2C1CCN(S(=O)(=O)c2ccc(C(=O)N(C)C)cc2)CC1 ?
ATG4B inh: -17.2; HNF4A DNA FP: -1.4; CSN deneddyl inh: -5.5; Rpn11 block: -0.8; SENP1 FRET inh: -1.4; TPT1 inh: -2.5

How did CC(C)C(C(=O)NC1CCCC1)N1CCC(O)(c2ccc(Cl)cc2)CC1 (stereo not given) do in these assays?
HNF4A DNA FP: 9.9; CSN deneddyl inh: 1.0; SENP1 FRET inh: 0.7

How did O=C(Cn1c(C(F)(F)F)nc2ccccc21)N1CCCC1 do in these assays?
ATG4B inh: 6.2; HNF4A DNA FP: -2.9; CSN deneddyl inh: 2.6; Rpn11 block: 74.8*; SENP1 FRET inh: -0.9; TPT1 inh: -2.3; Rpn11 confirm: -20.1; MMP-2 counter: -34.6; Thrombin FP: -17.4

Results for CCN(CC)c1ccc(/C=C2\CCC(/C=C(\C#N)C(=O)Nc3ccccc3F)=C2N2CCOCC2)cc1 ?
ATG4B inh: -2.0; HNF4A DNA FP: 18.4; CSN deneddyl inh: 15.6; Rpn11 block: 29.0; SENP1 FRET inh: -9.8

Results for COc1ccc(-n2nc(C(=O)NCC(=O)Nc3ccccn3)c3ccccc3c2=O)cc1Cl ?
ATG4B inh: 0.3; HNF4A DNA FP: -0.4; CSN deneddyl inh: 19.1; Rpn11 block: 102.0*; SENP1 FRET inh: -1.2; Rpn11 confirm: 2.6; MMP-2 counter: -0.1; Thrombin FP: -1.8

What do the screens show for `COc1ccc(OCC(=O)NNC(=O)c2cccs2)cc1`?
ATG4B inh: -1.2; HNF4A DNA FP: -31.2; CSN deneddyl inh: -7.1; Rpn11 block: 125.4*; SENP1 FRET inh: 0.6; TPT1 inh: -2.0; Rpn11 confirm: -28.9; MMP-2 counter: -40.8; Thrombin FP: -22.4

What do the screens show for `O=C(CSc1nnc(-c2cccc(Br)c2)o1)N1CCNC1=O`?
ATG4B inh: 4.0; HNF4A DNA FP: -1.0; CSN deneddyl inh: -1.9; Rpn11 block: 5.3; SENP1 FRET inh: -0.2

Results for Cc1cccn2c(=O)c3cc(C(N)=S)c(=N)n(CCCN4CCOCC4)c3nc12 ?
ATG4B inh: 9.2; HNF4A DNA FP: 8.9; CSN deneddyl inh: 37.5*; Rpn11 block: 51.2*; SENP1 FRET inh: -36.9; TPT1 inh: -3.7; Rpn11 confirm: 4.4; MMP-2 counter: 49.2*; Thrombin FP: -2.8

What do the screens show for `COc1ccc(C(C)(C)C)cc1NC(=O)c1ccccc1-n1cnnn1`?
ATG4B inh: 2.0; HNF4A DNA FP: -1.6; CSN deneddyl inh: 1.0; Rpn11 block: 0.2; SENP1 FRET inh: 1.2

What do the screens show for `CCC(C)(C)C(=O)Nc1cc([N+](=O)[O-])ccc1Cl`?
ATG4B inh: -0.1; HNF4A DNA FP: 1.2; CSN deneddyl inh: -7.3; Rpn11 block: 2.5; SENP1 FRET inh: 1.1; TPT1 inh: -1.5

What do the screens show for `COc1ccc(-c2[nH]c(-c3ccc(SC)cc3)nc2SCC(=O)Nc2nccs2)cc1`?
ATG4B inh: 12.7; HNF4A DNA FP: 16.6; CSN deneddyl inh: -3.9; Rpn11 block: 70.8*; SENP1 FRET inh: 4.1; TPT1 inh: -1.4; Rpn11 confirm: 86.8*; MMP-2 counter: 26.6; Thrombin FP: 62.7*

Results for O=C(c1cccnc1)N1CCC2CC1c1c(Cl)cccc12 (stereo not given) ?
HNF4A DNA FP: -0.8; CSN deneddyl inh: 0.6; Rpn11 block: 3.6; SENP1 FRET inh: 0.1

Results for Cc1ccccc1-n1ncc2c1CC(C)(C)CC2NC(=O)C1=CC(=O)CC(C)(C)O1 (stereo not given) ?
ATG4B inh: -2.8; HNF4A DNA FP: -3.4; CSN deneddyl inh: -4.4; Rpn11 block: -1.5; SENP1 FRET inh: -10.5; TPT1 inh: 0.0

Screens (PubChem BioAssay)
